Results from ChEMBL document CHEMBL1157841, “Stilbene analogs as inducers of apolipoprotein-I transcription” (Eur J Med Chem, 2010).

Columns and labels:
Caco-2 [1] = test: Induction of human ApoA-1 gene expression in human Caco-2 cells co-transfected with luc-beta-galactosidase after 48 hrs assessed as luciferase activity by luminometer relative to resveratrol; type: functional
Procedure, shortened: (§1)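 Caco-2 cells stably carrying an ApoA-I promoter–luciferase reporter (co-transfected with pRSV-β-galactosidase as transfection control; selected in MEM with 20% calf serum and 0.5 mg/mL G418). Cells seeded, 24 h at 37 °C in 5% CO2, then starved 24 h in 0.5% FBS selection medium. Compounds added at 15 µM in 0.01% DMSO for 48 h. Cells lysed, luciferase read by luminometer and normalized to Bradford protein. Fold induction is taken against untreated cells and against resveratrol, which is run in each experiment.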

Caco-2 [2] = test: Induction of human ApoA-1 gene expression in human Caco-2 cells co-transfected with luc-beta-galactosidase after 48 hrs assessed as luciferase activity by luminometer relative to control; type: functional; procedure, shortened: as §1
Caco-2 [3] = test: Cytotoxicity against human Caco-2 cells; type: cell-based
Caco-2 [4] = test: Induction of human ApoA-1 gene expression in human Caco-2 cells co-transfected with luc-beta-galactosidase at 15 uM after 48 hrs assessed as luciferase activity by luminometer relative to control; type: functional; procedure, shortened: as §1

Row | SMILES | fold change (FC) (Caco-2 [1]) | fold change (FC) (Caco-2 [2]) | Activity (Caco-2 [3]) | fold change (FC) (Caco-2 [4])
1 | O=S(=O)(Nc1ccc(O)cc1)c1ccc(O)cc1 | 0.4 | 1.3 |  | 
2 | Oc1ccc(-c2nnc(-c3cccc(O)c3)o2)cc1 | 0.9 | 3.7 | Non-toxic | 
3 | Oc1cccc(-c2nnc(-c3ccccc3)o2)c1 | 0.6 | 2.2 | Non-toxic | 
4 | OCc1cccc(-c2nnc(-c3ccc(O)cc3)o2)c1 | 0.5 | 1.4 | Non-toxic | 
5 | CC(=O)Nc1cc(O)ccc1/C=C/c1ccc(O)cc1 | 0.3 | 0.9 |  | 
6 | CS(=O)(=O)c1cc(O)ccc1/C=C/c1ccc(O)cc1 | 0.7 | 2 |  | 
7 | O=[N+]([O-])c1cc(O)ccc1/C=C/c1ccc(O)cc1 | 2.8 | 9.4 |  | 
8 | COc1cc(O)ccc1/C=C/c1ccc(O)cc1 | 4.6 | 12.5 |  | 
9 | OCc1cc(O)ccc1/C=C/c1ccc(O)cc1 | 0.5 | 2 |  | 
10 | CN(C)C(=O)c1cc(O)ccc1/C=C/c1ccc(O)cc1 | 0.2 | 1.1 |  | 
11 | Nc1cc(O)ccc1/C=C/c1ccc(O)cc1 | 0.9 | 3.2 |  | 
12 | CCOC(=O)c1cc(/C=C/c2ccc(O)cc2)ccc1O | 0.4 | 1.1 |  | 
13 | NC(=O)c1cc(/C=C/c2ccc(O)cc2)ccc1O | 0.7 | 2.7 |  | 
14 | O=C(Nc1ccccc1)c1ccc(O)cc1 | 0.5 | 1.7 |  | 
15 | O=C(O)c1cc(/C=C/c2ccc(O)cc2)ccc1O | 0.4 | 1.2 |  | 
16 | Oc1ccc(/C=C/c2ccc(O)nc2)cc1 | 0.4 | 1.1 |  | 
17 | Oc1ccc(-c2nnc(-c3ccccc3)o2)cc1 | 0.5 | 1.9 | Non-toxic | 
18 | Oc1ccc(/N=N/c2ccc(O)cc2)cc1 | 1.3 | 3.4 |  | 
19 | O=C(Nc1ccc(O)cc1)c1ccccc1 | 0.6 | 1.7 |  | 
20 | O=C(Nc1ccc(O)cc1)c1ccc(O)cc1 | 0.7 | 1.9 |  | 
21 | Oc1ccc(CCc2ccc(O)cc2)cc1 | 1 | 3.9 |  | 
22 | Oc1ccc(/C=C/c2cc(O)cc(O)c2)cc1 [RESVERATROL] |  |  |  | 2.6
23 | Oc1ccc(/C=C/c2ccc(O)cc2)cc1 [TRANS-4,4'-DIHYDROXYSTILBENE] | 1.6 | 5.1 |  | 
